Legend:
Hepatitis C virus = experiment: Antiviral activity against HCV infected in human HuH7 cells by cell-based subgenomic replicon assay; type: functional, organism-based, Hepacivirus hominis, Huh-7
Outline: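 HCV subgenomic replicon assay in HUH-7 cells, run in 10% fetal cow serum. Cytotoxicity was read in parallel as the prodrug concentration reducing cell viability by 50%.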

[1] = Metabolic stability in sc dosed hamster liver assessed as formation of 2'-C-methylcytidine triphosphate ((2R,3R,4R,5R)-5-(4-amino-2-oxopyrimidin-1(2H)-yl)-3,4-dihydroxy-4-methyltetrahydrofuran-2-yl)methyl tetrahydrogen triphosphate at 1.5 umol after 6 hrs; type: ADME, organism-based; conditions: cricetinae, in vivo
Outline: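 Hamsters received a single subcutaneous dose of compound formulated in PEG. Liver was collected at 6 h and intracellular 2'-C-methylcytidine triphosphate quantified as nmol/g tissue (LLOQ 0.2 nmol/g).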

[2] = Cytotoxicity against human HuH7 cells assessed as cell viability; type: cell-based, Huh-7
Outline: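 Cytotoxicity measured in HUH-7 cells carrying the HCV subgenomic replicon. The value is the prodrug concentration that reduces cell viability by 50%.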

[3] = Metabolic stability in po dosed hamster liver assessed as 2'-C-methylcytidine triphosphate ((2R,3R,4R,5R)-5-(4-amino-2-oxopyrimidin-1(2H)-yl)-3,4-dihydroxy-4-methyltetrahydrofuran-2-yl)methyl tetrahydrogen triphosphate level at 30.3 umol; type: ADME, organism-based; conditions: cricetinae, in vivo
Plasma = experiment: Stability in human plasma assessed as 2'-C-methylcytidine triphosphate ((2R,3R,4R,5R)-5-(4-amino-2-oxopyrimidin-1(2H)-yl)-3,4-dihydroxy-4-methyltetrahydrofuran-2-yl)methyl tetrahydrogen triphosphate level; type: ADME, cell-free
Outline: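 Prodrug stability was measured in human plasma and scored as the fraction of dose remaining over time: stable; 80% of dose left after 2 h; 30% left after 1 h; 0% left after 18 min.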

Row | EC50 (Hepatitis C virus; Hepatitis C virus, Huh-7) | Compound | also measured
1 | 14 µM | CCCCCCOCCOC(=O)[C@H](C)NP1(=O)OC[C@H]2O[C@@H](n3ccc(N)nc3=O)[C@](C)(O)[C@@H]2O1 (stereo partly specified) | Activity [1]: 2.6 nmol/g
2 | > 50 µM | CCOC(=O)[C@H](CC(C)C)NP1(=O)OC[C@H]2O[C@@H](n3ccc(N)nc3=O)[C@](C)(O)[C@@H]2O1 (stereo partly specified) | –
3 | > 10 µM | C[C@H](NP1(=O)OC[C@H]2O[C@@H](n3ccc(N)nc3=O)[C@](C)(O)[C@@H]2O1)C(=O)OC1CCCCCC1 (stereo partly specified) | Activity [1]: 10.3 nmol/g
4 | > 20 µM | CCC(CC)COC(=O)[C@H](C)NP1(=O)OC[C@H]2O[C@@H](n3ccc(N)nc3=O)[C@](C)(O)[C@@H]2O1 (stereo partly specified) | Activity [1]: 8.9 nmol/g
5 | > 20 µM | C[C@H](NP1(=O)OC[C@H]2O[C@@H](n3ccc(N)nc3=O)[C@](C)(O)[C@@H]2O1)C(=O)OC1CCCC1 (mixture of isomers) | –
6 | > 20 µM | CC(C)CCOC(=O)[C@H](C)NP1(=O)OC[C@H]2O[C@@H](n3ccc(N)nc3=O)[C@](C)(O)[C@@H]2O1 (stereo in doubt) | –
7 | – | CCCCOC(=O)[C@H](C)NP1(=O)OC[C@H]2O[C@@H](n3ccc(N)nc3=O)[C@](C)(O)[C@@H]2O1 (stereo in doubt; 10 F.E.) | EC50 (Hepatitis C virus; huh-7): > 20 µM
8 | – | CCCCCCCOC(=O)[C@H](C)NP1(=O)OC[C@H]2O[C@@H](n3ccc(N)nc3=O)[C@](C)(O)[C@@H]2O1 (stereo in doubt; 12 F.E.) | EC50 (Hepatitis C virus; huh-7): 15 µM
9 | 10.5 µM | CCCCCCCOC(=O)[C@H](C)NP1(=O)OC[C@H]2O[C@@H](n3ccc(N)nc3=O)[C@](C)(O)[C@@H]2O1 (stereo in doubt; 12 S.E.) | Activity [1]: 5.9 nmol/g
10 | > 20 µM | C[C@H](NP1(=O)OC[C@H]2O[C@@H](n3ccc(N)nc3=O)[C@](C)(O)[C@@H]2O1)C(=O)OC1CCCCC1 (stereo in doubt; 14 F.E.) | –
11 | – | COCCCOC(=O)[C@H](C)NP1(=O)OC[C@H]2O[C@@H](n3ccc(N)nc3=O)[C@](C)(O)[C@@H]2O1 (stereo in doubt; 16 F.E.) | EC50 (Hepatitis C virus; huh-7): > 20 µM
12 | 28 µM | COCCCOC(=O)[C@H](C)NP1(=O)OC[C@H]2O[C@@H](n3ccc(N)nc3=O)[C@](C)(O)[C@@H]2O1 (stereo in doubt; 16 S.E.) | –
13 | – | CCCC(CCC)COC(=O)[C@H](C)NP1(=O)OC[C@H]2O[C@@H](n3ccc(N)nc3=O)[C@](C)(O)[C@@H]2O1 (stereo in doubt; 20 F.E.) | EC50 (Hepatitis C virus; huh-7): > 20 µM
14 | 14 µM | CCCC(CCC)COC(=O)[C@H](C)NP1(=O)OC[C@H]2O[C@@H](n3ccc(N)nc3=O)[C@](C)(O)[C@@H]2O1 (stereo in doubt; 20 S.E.) | –
15 | 7.6 µM | CC(C)[C@H](N)C(=O)O[C@@H]1[C@@H](CO)O[C@@H](n2ccc(N)nc2=O)[C@]1(C)O [VALOPICITABINE] | Activity [1]: < 0.2 nmol/g; CC50 [2]: > 100 µM

Row | Compound | EC50 (Hepatitis C virus; Hepatitis C virus, Huh-7) | also measured
16 | C[C@H](NP1(=O)OC[C@H]2O[C@@H](n3ccc(N)nc3=O)[C@](C)(O)[C@@H]2O1)C(=O)OC(C)(C)C (stereo partly specified) | > 20 µM | –
17 | CCOC(=O)[C@H](C)N[P@]1(=O)OC[C@H]2O[C@@H](n3ccc(N)nc3=O)[C@](C)(O)[C@@H]2O1 | 4 µM | CC50 [2]: > 100 µM
18 | CCOC(=O)[C@H](C)N[P@@]1(=O)OC[C@H]2O[C@@H](n3ccc(N)nc3=O)[C@](C)(O)[C@@H]2O1 | > 20 µM | CC50 [2]: > 100 µM
19 | CCOC(=O)[C@H](CC)NP1(=O)OC[C@H]2O[C@@H](n3ccc(N)nc3=O)[C@](C)(O)[C@@H]2O1 (stereo partly specified) | 5.6 µM | Activity [3]: < 0.2 nmol/g; Stability (Plasma): Stable
20 | CCC[C@H](NP1(=O)OC[C@H]2O[C@@H](n3ccc(N)nc3=O)[C@](C)(O)[C@@H]2O1)C(=O)OCC (mixture of isomers) | > 20 µM | –
21 | CCCCOC(=O)[C@H](C)NP1(=O)OC[C@H]2O[C@@H](n3ccc(N)nc3=O)[C@](C)(O)[C@@H]2O1 (stereo in doubt; 10 S.E.) | 15 µM | –

— ChEMBL document CHEMBL1153624, “Cyclic phosphoramidates as prodrugs of 2'-C-methylcytidine” (Eur J Med Chem, 2009)
